Experimental data: PubChem BioAssay
The source made the active and inactive calls.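 The calls were made as follows, unless noted: active = viability at or below 30% in both replicate assays; inconclusive = viability at or below 30% in just one of the two assays; inactive = the rest.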

Columns and labels:
[1] = reducers of endogenous Her2 protein level, primary screen, SKBR3 breast tumor cells, AlphaScreen, ATP viability (AID 461;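 active = Her2 level under about 52% in both replicate screens, with viability over 70% of control, limit read from the data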;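 as to Her2 level: lower value means less Her2 protein in the cells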;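 as to viability: percent of carrier control wells set as 100% viability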); details: 18-24 h, measured here: SKBR3 viability, ATP luminescence, at 10 µM
[2] = biological target: Receptor tyrosine-protein kinase erbB-2 (Homo sapiens) (UniProt P04626); assay: as above; details: 18-24 h, at 10 µM, stronger effect = lower value
[3] = SK-BR-3 cell growth inhibitors, pilot screen, 24 h, human (AID 572;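 active = viability at or below 10% of carrier control in both of two separate runs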;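 also: compound exposure lasted between 18 and 24 h rather than exactly 24 h; 100% = carrier-treated control wells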); details: SK-BR-3 viability, CellTiter-Glo luminescence, at 10 µM, stronger effect = lower value
[4] = HUVEC growth inhibition – cell-based, human, primary screen (AID 575); details: HUVEC proliferation, CellTiter-Glo luminescence, 72 h; at 10 µM; stronger effect = lower value;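 also: 100% = median of untreated cell wells with 0.1% DMSO on each plate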
Summary of the method: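 System: primary human umbilical vein endothelial cells; Quantity: 1250 endothelial cells in each well; Buffer or medium: supplemented EBM, 2% fetal bovine serum; Doses: one dose, 10 µM final, 0.1% DMSO; Incubation: 72 h compound incubation; Technique: ATP-based CellTiter-Glo luminescent read; Evaluation: percent of median DMSO-control luminescence; Controls: vehicle and MePR control wells.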

[5] = growth inhibitors of H69AR lung tumor, primary screen, human, duplicate replicates (AID 580;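 active = viability at or under a set limit in both replicates, limit being median viability minus 3 SD, cut at about 48% in these data, passing the limit was not always enough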;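 also: 100% = mean luminescence of untreated wells and 0% = no signal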); details: H69AR lung tumor cells viability, ATP luminescence, 72 h; at 10 µM; stronger effect = lower value
[6] = reversal of MRP1-mediated doxorubicin resistance, pilot screen, H69AR cells, doxorubicin co-treatment (AID 601;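 active = viability loss from added drug above about 55%, and viability with drug at most 40%, in both replicates, limit read from the data, passing the limit was not always enough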); details: CellTiter-Glo, 72 h, at 10 µM; for differential viability (reversal): stronger effect = higher value
[7] = 384-well plate pilot, post-Golgi transport modulator project, inhibition of yeast transport mutant growth (AID 636; in the data active = inhibition above about 31%); details: absorbance 615 nm, about 18 h, stronger effect = higher value
[8] = growth suppression of yeast trafficking mutant, preliminary HTS, modulators of trafficking downstream of Golgi apparatus project, 1536-format plate, OD 615 nm (AID 637; in the data active = inhibition above about 30%); details: yeast transport mutant growth, absorbance 615 nm, 18 h; stronger effect = higher value
[9] = H69AR cells + 2 uM doxorubicin, measured here: viability with 2 uM doxorubicin, stronger effect = lower value
[10] = H69AR cells, compound alone cytotoxicity

Sequence of Receptor tyrosine-protein kinase erbB-2 (Homo sapiens) (P04626 whole entry, looked up): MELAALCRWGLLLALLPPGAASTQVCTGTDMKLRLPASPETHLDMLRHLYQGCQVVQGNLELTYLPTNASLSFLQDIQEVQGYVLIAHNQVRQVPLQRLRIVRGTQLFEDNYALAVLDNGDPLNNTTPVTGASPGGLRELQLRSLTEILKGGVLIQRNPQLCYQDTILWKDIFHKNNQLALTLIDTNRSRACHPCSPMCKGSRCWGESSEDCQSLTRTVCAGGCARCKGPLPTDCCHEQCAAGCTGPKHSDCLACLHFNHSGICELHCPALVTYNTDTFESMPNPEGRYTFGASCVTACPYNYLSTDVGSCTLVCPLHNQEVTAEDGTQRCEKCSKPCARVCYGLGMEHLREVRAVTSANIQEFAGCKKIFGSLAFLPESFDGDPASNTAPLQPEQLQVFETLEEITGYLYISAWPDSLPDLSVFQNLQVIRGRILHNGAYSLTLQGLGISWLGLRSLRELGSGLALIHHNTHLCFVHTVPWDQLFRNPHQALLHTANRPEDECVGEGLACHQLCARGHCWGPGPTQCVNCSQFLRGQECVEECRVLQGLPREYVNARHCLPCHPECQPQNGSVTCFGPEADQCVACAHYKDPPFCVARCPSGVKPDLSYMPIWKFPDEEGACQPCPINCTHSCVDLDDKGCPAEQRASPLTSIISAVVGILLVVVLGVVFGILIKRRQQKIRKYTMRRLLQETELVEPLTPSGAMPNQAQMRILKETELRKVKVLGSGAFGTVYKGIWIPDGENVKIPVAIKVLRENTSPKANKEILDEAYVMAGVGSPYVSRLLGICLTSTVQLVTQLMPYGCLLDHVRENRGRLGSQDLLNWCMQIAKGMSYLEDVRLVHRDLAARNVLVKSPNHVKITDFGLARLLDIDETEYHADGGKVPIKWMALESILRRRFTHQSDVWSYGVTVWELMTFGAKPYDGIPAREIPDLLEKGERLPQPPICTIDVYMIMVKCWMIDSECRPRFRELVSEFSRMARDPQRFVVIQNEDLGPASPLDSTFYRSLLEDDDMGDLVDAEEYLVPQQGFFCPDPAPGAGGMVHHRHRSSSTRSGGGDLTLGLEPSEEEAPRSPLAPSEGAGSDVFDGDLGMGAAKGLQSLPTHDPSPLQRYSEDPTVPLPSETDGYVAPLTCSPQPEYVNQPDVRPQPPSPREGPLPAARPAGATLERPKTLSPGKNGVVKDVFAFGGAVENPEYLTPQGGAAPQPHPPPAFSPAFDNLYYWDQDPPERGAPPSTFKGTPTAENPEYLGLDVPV

SMILES	viability [1] [%]	Her2 level [2]	viability [3]	viability [4]	viability [5]	differential viability (reversal) ([6]; H69AR cells + 2 uM doxorubicin)	viability [6, 9] [%]	viability [6, 10] [%]	inhibition [7]	inhibition [8]
O=C1C(Cl)=C(N2CCCCC2)C(=O)N1c1ccccc1Cl	106	79.5% (inactive)	106% (inactive)	89.7% (inactive)	81.8% (inactive)	1.39% (inactive)	80.4	81.8	-2.6% (inactive)	2.95% (inactive)
Cc1ccc(C(=O)CSc2nnc(-c3cccnc3)n2N)cc1	104	89.5% (inactive)	104% (inactive)	68.9% (inactive)	28.2% (active)	-49.2% (inactive)	77.4	28.2	-0.93% (inactive)	0.97% (inactive)
Cc1cc(C)nc(SCc2nnc(SCc3ccccc3Cl)o2)n1	80	78.5% (inactive)	80% (inactive)	93.8% (inactive)	79.5% (inactive)	-1.99% (inactive)	81.5	79.5	-3.29% (inactive)	1.82% (inactive)
COc1ccc(OC)c(NC(=O)C2CCN(c3cc(-c4ccccc4)nc4ncnn34)CC2)c1	95.5	76.5% (inactive)	95.5% (inactive)	71% (inactive)	75.4% (inactive)	-0.75% (inactive)	76.1	75.4	-0.66% (inactive)	-0.48% (inactive)
Nn1c(SCC(=O)Nc2ccc3c(c2)OCO3)nnc1C1CC1	102	78.5% (inactive)	102% (inactive)	105% (inactive)	94.2% (inactive)	2% (inactive)	92.2	94.2	-5.41% (inactive)	8.25% (inactive)
C=CCOc1ccc(/C(O)=C2\C(=O)C(=O)N(CCOC)C2c2cccnc2)cc1 (stereo not given)	99	94.5% (inactive)	99% (inactive)	107% (inactive)	103% (inactive)	14.8% (inactive)	88.4	103	-6.89% (inactive)	1.17% (inactive)
Cc1nc2ncnn2c(Nc2ccc3c(c2)OCCO3)c1C	91	110% (inactive)	91% (inactive)	106% (inactive)	73.7% (inactive)	-23.6% (inactive)	97.3	73.7	2.8% (inactive)	26.1% (inactive)
Cn1c(=N)n(CC(=O)O)c2ccccc21	108	100% (inactive)	108% (inactive)	91.5% (inactive)	96.2% (inactive)	6.81% (inactive)	89.4	96.2	-5.97% (inactive)	-5.4% (inactive)
COCC(=O)N(Cc1ccc(OC)cc1)Cc1nc2ccccc2c(=O)[nH]1	126	108% (inactive)	126% (inactive)	83.6% (inactive)	86.2% (inactive)	-13.9% (inactive)	100	86.2	-5.66% (inactive)	5% (inactive)
CC1(C)Cc2cccc(OCC(O)CN3CCN(c4ccccn4)CC3)c2O1 (stereo not given)	84	94% (inactive)	84% (inactive)	86.1% (inactive)	70.3% (inactive)	-17.7% (inactive)	88	70.3	-3.38% (inactive)	-7.3% (inactive)
Cc1ccc(NC(=O)C2CCCN(S(=O)(=O)c3cnc[nH]3)C2)cc1C (stereo not given)	95	110% (inactive)	95% (inactive)	102% (inactive)	100% (inactive)	5.56% (inactive)	94.6	100	-5.6% (inactive)	-2.3% (inactive)
O=C(Cn1c(SCC(=O)N2CCCc3ccccc32)nc2ccccc21)N1CCCC1	94	96% (inactive)	94% (inactive)	104% (inactive)	98.3% (inactive)	4.66% (inactive)	93.6	98.3	-6.05% (inactive)	-2.38% (inactive)
CCc1nccn1S(=O)(=O)c1ccc(C)c(C)c1	119	92.5% (inactive)	119% (inactive)	96.7% (inactive)	99.6% (inactive)	12.7% (inactive)	86.9	99.6	-4.86% (inactive)	16.2% (inactive)
Cc1cc(NC(=O)CN2CCC(O)(c3cccc(F)c3)CC2)no1	97	107% (inactive)	97% (inactive)	110% (inactive)	109% (inactive)	22.5% (inactive)	86.6	109	-0.27% (inactive)	-6.83% (inactive)
Cc1ccc(S(=O)(=O)N2CCOCC(=O)NCCOCCNC(=O)COCC2)cc1	93.5	102% (inactive)	93.5% (inactive)	95.4% (inactive)	106% (inactive)	8.95% (inactive)	96.9	106	-4.13% (inactive)	-4.26% (inactive)
COc1ccc2ccccc2c1CN1CCN(C)CC1	97	94.5% (inactive)	97% (inactive)	75.1% (inactive)	104% (inactive)	7.19% (inactive)	96.6	104	1.43% (inactive)	-0.66% (inactive)
CCn1c(=S)ccc2ccc(OC)cc21	88.5	114% (inactive)	88.5% (inactive)	98.7% (inactive)	101% (inactive)	13.2% (inactive)	87.6	101	-5.14% (inactive)	-7.46% (inactive)
CC1Cc2nc(SCC(=O)Nc3ccccc3F)n(C)c(=O)c2S1 (stereo not given)	104	89.5% (inactive)	104% (inactive)	92.4% (inactive)	93.5% (inactive)	-0.345% (inactive)	93.8	93.5	-7.95% (inactive)	4.29% (inactive)
Cc1ccc(C(C(=O)NC(C)(C)C)N(C(=O)c2csnn2)c2cccc(F)c2)o1 (stereo not given)	83.5	97% (inactive)	83.5% (inactive)	103% (inactive)	92.8% (inactive)	1.6% (inactive)	91.2	92.8	-3.6% (inactive)	24.4% (inactive)
O=C(Nc1ccon1)c1csc2c1CCCC2	92.5	85% (inactive)	92.5% (inactive)	83.2% (inactive)	98.3% (inactive)	10.9% (inactive)	87.4	98.3	-5.66% (inactive)	2% (inactive)
Cc1ccc(S(=O)(=O)N2CCC(C(=O)NCCN3CCCCCC3)CC2)cc1	91	93.5% (inactive)	91% (inactive)	108% (inactive)	103% (inactive)	18.1% (inactive)	84.6	103	0.13% (inactive)	2.13% (inactive)
Cc1ccccc1-n1nnnc1SCC(=O)Nc1ccc(S(=O)(=O)N2CCCC2)cc1	70.5	100% (inactive)	70.5% (inactive)	94.6% (inactive)	85% (inactive)	-2.96% (inactive)	88	85	0.53% (inactive)	2.1% (inactive)
NC(=O)c1c(-c2ccccc2)oc2ccc(O)cc12	121	88% (inactive)	121% (inactive)	96.2% (inactive)	90.4% (inactive)	13.4% (inactive)	77	90.4	1.18% (inactive)	-9.82% (inactive)
Cc1cccc(NC2SC(=O)N(c3ccccc3)C2=O)c1 (stereo not given)	100	81% (inactive)	100% (inactive)	88.9% (inactive)	87.6% (inactive)	-10.4% (inactive)	97.9	87.6	-3.25% (inactive)	-5.5% (inactive)
Cc1ccccc1CS(=O)(=O)CCC(=O)N1CCN(c2ccc(N3CCOCC3)nn2)CC1	91.5	81% (inactive)	91.5% (inactive)	97.1% (inactive)	103% (inactive)	10.7% (inactive)	92.7	103	-2.24% (inactive)	-0.73% (inactive)
CSCSC1=C(C#N)C(c2ccc(Cl)cc2)C(C(C)=O)=C(C)N1 (stereo not given)	106	94.5% (inactive)	106% (inactive)	64.3% (inactive)	75.2% (inactive)	-5.35% (inactive)	80.6	75.2	-5.32% (inactive)	1.31% (inactive)
COc1ccc(C2C3=C(CC(C)(C)CC3=O)Oc3ncn4nc(-c5cccnc5)nc4c32)cc1 (stereo not given)	96	84.5% (inactive)	96% (inactive)	108% (inactive)	105% (inactive)	14.3% (inactive)	90.9	105	-9.05% (inactive)	0% (inactive)
Cc1ccc2c(Cl)cc(Cl)c(OCc3c(C)noc3C)c2n1	102	99.5% (inactive)	102% (inactive)	84.7% (inactive)	84.9% (inactive)	-0.21% (inactive)	85.1	84.9	6.08% (inactive)	13.3% (inactive)
